Assay outcomes as filed in PubChem.
Most compounds without a hit are left out; they make up all but 1.4% or so of the library.
NR2E3 ag-1: inhibitors of NR2E3-RetCOR corepressor binding, primary screen, NR2E3 agonist project, biochemical, TR-FRET, GST-NR2E3, biotin-RetCOR | Photoreceptor-specific nuclear receptor (Homo sapiens), Q9Y5X4 | 1536-well | inhibition of corepressor binding, % at 4.78 µM | 0.12% of 320,000 active | AID 2300, 2010;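 active = percent inhibition above the cutoff of mean plus 3 SD of all tested compounds, set per screening campaign, cut at about 20% in these data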;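 note: 0% = DMSO wells and 100% = biotin wells as full block of FRET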
Target sequence (Q9Y5X4 whole entry, looked up): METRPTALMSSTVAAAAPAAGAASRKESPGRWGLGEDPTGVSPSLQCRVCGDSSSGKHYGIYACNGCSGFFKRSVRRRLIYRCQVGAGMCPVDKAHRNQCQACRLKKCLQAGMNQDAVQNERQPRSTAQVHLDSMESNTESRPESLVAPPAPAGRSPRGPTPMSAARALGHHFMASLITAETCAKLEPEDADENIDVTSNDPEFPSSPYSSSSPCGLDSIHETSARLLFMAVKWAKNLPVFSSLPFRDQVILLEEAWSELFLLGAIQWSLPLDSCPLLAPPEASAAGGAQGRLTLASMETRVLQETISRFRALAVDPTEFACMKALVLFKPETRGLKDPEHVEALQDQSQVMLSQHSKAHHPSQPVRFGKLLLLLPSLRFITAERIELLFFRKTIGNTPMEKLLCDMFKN
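System: GST-tagged NR2E3 plus biotinylated RetCOR corepressor; Amount: 1.35 nM GST-tagged NR2E3 final; Dosing: single nominal compound dose of 4.8 µM; Schedule: 5 h incubation at 4 °C; Technique: TR-FRET with europium anti-GST and streptavidin-D2, 340 nm excitation; Controls: biotin wells as high control, 0.6% DMSO wells as low control.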
NR2E3 ag-2: NR2E3 agonists in two-hybrid cells, primary screen, cell-based, luminescence, CHO-S, Gal4-NCOR/VP16-NR2E3 | inhibition of corepressor binding, % at 3.98 µM | luciferase | AID 602229, 2012 | 0.35% of 360,000 active | Photoreceptor-specific nuclear receptor (Homo sapiens), Q9Y5X4;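 active = inhibition above the mean of all tested compounds plus 3 SD, cut at about 70% in these data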;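 note: 0% = DMSO with NR2E3 transfected cells and 100% = cells lacking NR2E3 construct; higher means lower luciferase signal from less NR2E3 corepressor binding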
NR1D1 modulator: modulators of Rev-erb alpha DNA binding, primary screen, biochemical, FITC-DNA, fluorescence polarization, uHTS; Nuclear receptor subfamily 1 group D member 1 (Homo sapiens), P20393; Rev-erbα–FITC-DNA binding, 90 min; activity, % at 10 µM; 0.79% of 370,000 active;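 active = activity above about 14%, limit read from the data; passing the limit was not always enough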;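 note: 0% = DMSO wells with 35 nM protein and 100% = DMSO wells with 750 nM protein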
PG9 Ab binder: binders of HIV-1 gp120 antibody PG9, primary screen, biochemical, TR-FRET. TR-FRET gp120-PG9 antibody binding. inhibition, % at 6.7 µM. 0.43% of 360,000 active; in the data active = inhibition above about 8.5%
PG9 binder conf: binders of anti-gp120 antibody PG9, confirmation, biochemical, TR-FRET. 90% of 1,500 active. TR-FRET PG9 antibody binding. inhibition, % at 6.7 µM. shares compounds with PG9 Ab binder; in the data active = inhibition above about 9%
PGV04 counter: binders of control antibody PGV04, counter-screen for PG9 antibody binder project, biochemical, TR-FRET, distinct HIV envelope site | 95% of 1,500 active | TR-FRET PGV04 antibody-gp120 binding | inhibition, % at 6.7 µM | shares compounds with PG9 Ab binder; in the data active = inhibition above about 9.5%
PG9 binder DR: small-molecule binders of antibody PG9, dose response, biochemical, TR-FRET, HIV-1 gp120 antibody; AID 651848, 2012; TR-FRET PG9 antibody-gp120 binding inhibition; 95 tested, under 10 active; shares compounds with PG9 Ab binder; IC50, µM; in the data active = IC50 below about 10 µM
PGV04 binding DR: binders of control antibody PGV04, dose response, counter-screen for PG9 antibody binder project, biochemical, TR-FRET, distinct HIV envelope site; shares compounds with PG9 Ab binder; TR-FRET binding to control antibody PGV04; IC50, µM; 20% of 95 active
PG126 binding DR: binders of control antibody PG126, dose response, counter-screen for PG9 antibody binder project, biochemical, TR-FRET, distinct HIV envelope site | shares compounds with PG9 Ab binder | TR-FRET binding to antibody PG126, counterscreen | IC50, µM | 20% of 95 active
Starred values were filed as active, the others as inactive. Cut-off read from the data, not from the text of the source, unless noted: active = IC50 below about 9 µM; inactive = the rest.

Screening O=C(NC[C@@H]1CCCO1)c1cccc2c1C(=O)c1ccc(N3CCOCC3)cc1S2(=O)=O returned NR2E3 ag-2 -11.0, NR1D1 modulator -2.1 and PG9 Ab binder -0.5.
CC1(Cc2ccc(OC(F)(F)F)cc2)C(=O)Nc2ccc(OC(F)(F)F)cc21 (stereo unspecified) was read as NR2E3 ag-2 3.9, NR1D1 modulator 8.9 and PG9 Ab binder -0.1.
For COc1cccc(C2/C(=C(\O)c3ccc4c(c3)OCCO4)C(=O)C(=O)N2CCCn2ccnc2)c1 (stereo unspecified) the results were NR2E3 ag-1 6.5, NR2E3 ag-2 -44.0, NR1D1 modulator -6.9, PG9 Ab binder 12.1*, PG9 binder conf 19.7* and PGV04 counter 23.3*.
Cc1cccc(C)c1OCc1cc(C(=O)NCC2CCCCC2)no1 was read as NR2E3 ag-1 -1.3, NR2E3 ag-2 -25.5, NR1D1 modulator 0.7 and PG9 Ab binder 0.2.
Screening COC(=O)[C@]12C[C@H](CC(=O)NCC34CC5CC(CC(C5)C3)C4)C(=O)N(CCC3=CCCCC3)C1=C[C@H](C(C)C)O[C@@H]2C1CC1 returned NR1D1 modulator 0.3.
COCCN1CCC(CO)C1 (stereo unspecified) was read as NR2E3 ag-2 10.9, NR1D1 modulator -1.7, PG9 Ab binder 10.3*, PG9 binder conf 8.0 and PGV04 counter 10.8*.
For Cc1nc2c(sc3nc(N4CCOCC4)c4c(c32)CC(C)(C)OC4)c(-c2ccccc2)c1C(=O)O the results were NR2E3 ag-1 15.5, NR2E3 ag-2 -16.7, NR1D1 modulator 4.9, PG9 Ab binder 15.6*, PG9 binder conf 25.6* and PGV04 counter 32.0*.
Clc1ccccc1-c1ccc2ncnc(NCc3ccc4c(c3)OCO4)c2c1 was read as NR2E3 ag-1 1.8, NR2E3 ag-2 6.2, NR1D1 modulator -0.3 and PG9 Ab binder -2.1.
`Cc1ccc(OCC(=O)Nc2sc3c(c2C#N)CC(C)(C)NC3(C)C)cc1` gave NR2E3 ag-1 -0.5, NR2E3 ag-2 -7.9, NR1D1 modulator -7.4 and PG9 Ab binder 0.8.
Screening Cc1noc(C)c1C(=O)Nc1sc2c(c1C(N)=O)CCC2 returned NR2E3 ag-1 0.0, NR2E3 ag-2 9.0, NR1D1 modulator 5.5, PG9 Ab binder 12.1*, PG9 binder conf 6.0 and PGV04 counter 17.5*.
`COc1ccc(/C(O)=C2/C(=O)C(=O)N(CCCN(C)C)C2c2ccc(Cl)cc2)cc1OC` (stereo unspecified) gave NR2E3 ag-1 2.2, NR2E3 ag-2 -15.0, NR1D1 modulator 1.7, PG9 Ab binder 13.0*, PG9 binder conf 23.5* and PGV04 counter 29.6*.
Cn1ncc(Cl)c1C(=O)Nc1sc2c(c1C(N)=O)CCC2 was read as NR2E3 ag-1 -7.3, NR2E3 ag-2 16.5, NR1D1 modulator 9.8, PG9 Ab binder 8.7*, PG9 binder conf 11.9* and PGV04 counter 28.6*.
For Cc1nc2ccc(F)cc2cc1C(=O)Nc1ccc(Cl)c(Cl)c1 the results were NR2E3 ag-1 4.2, NR2E3 ag-2 6.9, NR1D1 modulator 12.0, PG9 Ab binder 22.2*, PG9 binder conf 23.9* and PGV04 counter 32.3*.
Screening Cc1ccc(CN2CCS(=O)(=O)CC2)cc1 returned NR2E3 ag-1 -0.2, NR2E3 ag-2 -23.1, NR1D1 modulator -0.5, PG9 Ab binder 10.7*, PG9 binder conf 5.7 and PGV04 counter 12.6*.
`CN(C)c1cccc(-c2cnc(N3CCC(C(N)=O)CC3)s2)c1` gave NR1D1 modulator 5.4.
COC(=O)c1sc(NC(=O)COc2ccccc2C)nc1C was read as NR2E3 ag-1 -1.9, NR2E3 ag-2 -15.6, NR1D1 modulator 9.9, PG9 Ab binder 11.4*, PG9 binder conf 19.6* and PGV04 counter 27.7*.
`CCN(CC)CCCNC(=O)CC1Oc2ccccc2NC1=O` (stereo unspecified) gave NR1D1 modulator -0.7.
For COCCCNC(=O)Cn1nc(Cc2ccncc2)c2ccccc2c1=O the results were NR1D1 modulator 1.1.
Screening CCc1ccccc1NC(=O)C1CCC(=O)N(c2ccc(OC)cc2)C1c1ccc(OC)cc1 (stereo unspecified) returned NR1D1 modulator -3.6.
For COc1ccc(C(=O)Nc2ccccc2C(=O)N(Cc2ccco2)C(C(N)=O)C(C)C)cc1 (stereo unspecified) the results were NR2E3 ag-1 0.9, NR2E3 ag-2 -14.4, NR1D1 modulator 23.8, PG9 Ab binder 9.9*, PG9 binder conf 19.2*, PGV04 counter 15.7*, PG9 binder DR >67, PGV04 binding DR inactive and PG126 binding DR >67.
For CC(=O)c1c(OC(=O)c2ccccc2)ccnc1C(F)(F)F the results were NR2E3 ag-1 2.1, NR2E3 ag-2 11.5, NR1D1 modulator -2.8, PG9 Ab binder 9.2*, PG9 binder conf 10.5* and PGV04 counter 11.1*.
For COCc1cc(C)n(CC(=O)Nc2ccc(Cl)cc2Cl)c(=O)c1C#N the results were NR2E3 ag-1 1.5, NR2E3 ag-2 15.2, NR1D1 modulator -2.4, PG9 Ab binder 8.8*, PG9 binder conf 8.2, PGV04 counter 7.9, PG9 binder DR inactive, PGV04 binding DR inactive and PG126 binding DR inactive.
For COc1ccc(Cn2ccc3ccc(-c4ccc5ccn(C(=O)c6ccccc6C)c5c4)cc32)cc1 the results were NR1D1 modulator 4.5.
`COc1ccc(C(=O)C2(C(=O)NCc3ccccc3)CC(c3ccccc3C(F)(F)F)=NO2)cc1` (stereo unspecified) gave NR1D1 modulator 13.2.
Nn1c(SCc2cccc3ccccc23)nnc1-c1cc(-c2ccc(F)cc2)n[nH]1 was read as NR1D1 modulator 2.1.
